Data taken from ChEMBL document CHEMBL1141397, “Pharmacophore-based design of sphingosine 1-phosphate-3 receptor antagonists that include a 3,4-dialkoxybenzophenone scaffold” (J Med Chem, 2007).

What was measured:
Type in all cases: functional, cell-based
[1] = molecular target: T1, Sphingosine 1-phosphate receptor 3 (Homo sapiens, UniProt Q99500); experiment: Antagonist activity against human S1P3 receptor assessed as inhibition of S1P-induced intracellular calcium mobilization in CHO-K1 cells at 10 uM
T1 sequence (Q99500 whole entry): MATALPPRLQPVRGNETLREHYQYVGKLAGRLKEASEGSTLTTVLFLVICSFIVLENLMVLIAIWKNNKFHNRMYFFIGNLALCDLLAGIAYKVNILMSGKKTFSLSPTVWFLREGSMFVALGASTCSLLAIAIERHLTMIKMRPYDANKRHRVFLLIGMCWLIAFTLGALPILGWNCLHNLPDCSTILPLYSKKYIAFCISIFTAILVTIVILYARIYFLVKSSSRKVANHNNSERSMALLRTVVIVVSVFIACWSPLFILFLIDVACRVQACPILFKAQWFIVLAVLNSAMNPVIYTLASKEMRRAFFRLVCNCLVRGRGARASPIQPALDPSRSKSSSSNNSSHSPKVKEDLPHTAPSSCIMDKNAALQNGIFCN
Summary of the method: (§1)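 CHO-K1 cells stably transfected with the S1P1, S1P2 or S1P3 receptor, grown in Ham's F12K with G418 (200 µg/mL). Cells plated at 20 000/well in Ham's medium with 1% FBS for 24 h at 37 °C, washed, then held in Ham's medium for a further 24 h. Cells are washed with HBSS containing sulfinpyrazone (0.25 mmol/L) and loaded with Fura-2.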

[2] = molecular target: T1, Sphingosine 1-phosphate receptor 3; experiment: Antagonist activity against human S1P3 receptor assessed as inhibition of S1P-induced intracellular calcium mobilization in CHO-K1 cells; summary of the method: as §1
[3] = molecular target: Sphingosine 1-phosphate receptor 2 (Homo sapiens) (UniProt O95136); experiment: Antagonist activity against human S1P2 receptor assessed as inhibition of S1P-induced intracellular calcium mobilization in CHO-K1 cells at 10 uM; summary of the method: as §1
Sequence of Sphingosine 1-phosphate receptor 2 (Homo sapiens) (O95136 whole entry): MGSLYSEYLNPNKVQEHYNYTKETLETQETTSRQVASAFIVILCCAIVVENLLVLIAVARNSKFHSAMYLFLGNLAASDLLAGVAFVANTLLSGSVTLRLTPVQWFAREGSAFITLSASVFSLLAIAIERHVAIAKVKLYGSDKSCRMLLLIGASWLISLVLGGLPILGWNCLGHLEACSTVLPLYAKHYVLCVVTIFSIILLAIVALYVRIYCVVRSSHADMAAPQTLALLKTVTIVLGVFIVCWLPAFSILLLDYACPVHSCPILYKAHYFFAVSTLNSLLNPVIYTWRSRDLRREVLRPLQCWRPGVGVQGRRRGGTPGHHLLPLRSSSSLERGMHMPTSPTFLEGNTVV

[4] = molecular target: T2, Sphingosine 1-phosphate receptor 1 (Homo sapiens, UniProt P21453); experiment: Activity at human S1P1 receptor assessed as inhibition of S1P-induced intracellular calcium mobilization in CHO-K1 cells at 10 uM; summary of the method: as §1
T2 sequence (P21453 whole entry): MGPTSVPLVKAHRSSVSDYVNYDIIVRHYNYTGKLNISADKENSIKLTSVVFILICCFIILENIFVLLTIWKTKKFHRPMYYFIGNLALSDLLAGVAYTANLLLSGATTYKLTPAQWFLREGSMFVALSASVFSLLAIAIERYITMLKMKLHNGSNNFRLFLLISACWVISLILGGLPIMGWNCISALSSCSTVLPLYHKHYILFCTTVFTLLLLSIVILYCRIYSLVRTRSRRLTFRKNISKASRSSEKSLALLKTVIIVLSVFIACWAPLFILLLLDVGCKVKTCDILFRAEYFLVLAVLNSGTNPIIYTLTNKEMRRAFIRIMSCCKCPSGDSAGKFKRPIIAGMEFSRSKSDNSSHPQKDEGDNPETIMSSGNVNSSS

[5] = molecular target: T2, Sphingosine 1-phosphate receptor 1; experiment: Antagonist activity against human S1P1 receptor assessed as inhibition of S1P-induced intracellular calcium mobilization in CHO-K1 cells; summary of the method: as §1

Row | SMILES | IC50 [2] [µM] | inhibition [3] [%] | inhibition [4] [%] | further results
1 | CCCCCCCCCCCCCC1N[C@H](C(=O)O)CS1 (some centres not stated) |  |  |  | inhibition [1]: < 10%
2 | CCCCCCCCCc1cccc(C2N[C@H](C(=O)O)CS2)c1 (some centres not stated) | > 20 |  |  | 
3 | CCCCCCCCOc1ccc(/C(=N/NS(=O)(=O)c2cc(C(=O)O)cc(C(=O)O)c2)c2ccccc2)cc1OC | 11.4 | -4.6 | 12.7 | 
4 | CCCCCCCCCCCCCCCCOc1ccc(/C(=N\NS(=O)(=O)c2cccc(C(=O)O)c2)c2ccccc2)cc1OC |  | -8.7 | 1 | inhibition [1]: 8.3%
5 | CCCCCCCCCCCC1N[C@H](C(=O)O)CS1 (some centres not stated) | 11.6 |  |  | 
6 | CCCCCCCCCCC1N[C@H](C(=O)O)CS1 (some centres not stated) | 15.7 |  |  | 
7 | CCCCCCCCOc1ccc(/C(=N\NS(=O)(=O)c2cc(C(=O)O)cc(C(=O)O)c2)c2ccccc2)cc1OC | 13.2 | 14 | 32.9 | 
8 | CCCCCCCc1ccc(C2N[C@H](C(=O)O)CS2)cc1 (some centres not stated) | 13 |  |  | 
9 | CCCCCCCCCCCCCCCCOc1ccc(/C(=N/NS(=O)(=O)c2cccc(C(=O)O)c2)c2ccccc2)cc1OC |  | -0.1 | 34.8 | HI [1]: 34.4%
10 | CCCCOc1ccc(/C(=N/NS(=O)(=O)c2cc(C(=O)O)cc(C(=O)O)c2)c2ccccc2)cc1OC |  | 6.2 | 24.2 | inhibition [1]: 6.7%
11 | COc1ccc(C2N[C@H](C(=O)O)CS2)cc1COc1c(C)cc(Cl)cc1C(C)C (some centres not stated) | > 20 |  |  | 

The next lines start with results.

Row | IC50 [2] [µM] | inhibition [3] [%] | inhibition [4] [%] | SMILES | further results
12 | 9.7 |  |  | CCCCCCCc1cccc(C2N[C@H](C(=O)O)CS2)c1 (some centres not stated) | 
13 | 3.59 |  |  | CCCCCCCCCCCCCCCCCC(=O)Nc1ccc(C(=O)CC(=O)Cc2cc(C(=O)O)ccc2Oc2cc(C(=O)O)cc(C(=O)O)c2)cc1 | 
14 | 4.6 |  |  | CCCCCCCCCCCCCCCCCNc1ccc(C(=O)CC(=O)Cc2cc(C(=O)O)ccc2Oc2cc(C(=O)O)cc(C(=O)O)c2)cc1 | 
15 | 3.44 | 35.9 |  | CCCCCCCCCCCCCCCCOc1ccc(/C(=N/NS(=O)(=O)c2cc(C(=O)O)cc(C(=O)O)c2)N2CCCCC2)cc1OC | IC50 [5]: 6.18 µM
16 | 3.57 | 9.5 |  | CCCCCCCCCCCCCCCCOc1ccc(/C(=N\NS(=O)(=O)c2cc(C(=O)O)cc(C(=O)O)c2)c2ccccc2)cc1OC | IC50 [5]: 4.28 µM
17 | 9.74 | 20.5 | 17.2 | CCCCCCCCCCCCCCCCOc1ccc(/C(=N/NS(=O)(=O)c2cc(C(=O)O)cc(C(=O)O)c2)c2ccccc2)cc1 | 
18 | 2.96 | 40.9 |  | CCCCCCCCCCCCCCCCOc1ccc(/C(=N/NS(=O)(=O)c2cc(C(=O)O)cc(C(=O)O)c2)c2ccccc2)cc1OC | IC50 [5]: 6.64 µM
19 | 8.75 |  |  | CCCCCCCCCCCCCCCCOc1ccc(S(=O)(=O)O)cc1C(=O)O | 
